Published values collected from several papers.
Converted amounts (≈) assume the structure as drawn.

SMILES | organism | assay | test system | conditions | quantity | result
CC(=O)Oc1ccc(-c2c(C(N)=O)c(N)n(N)c(=O)c2C#N)cc1 | Enterobacter cloacae | microbial growth, well diffusion | ATCC23355 | 500 µg/mL | inhibition zone | 12 mm
CN(Cc1ccc(C(C)(C)C)cc1)Cc1cccc2ccccc12 | Trichophyton mentagrophytes | microbial growth, disc diffusion | ATCC18748 | 0.0005 µg/mL, 72 h | inhibition zone | 14.5 mm
Cn1cc2c3c1C(=O)C(NCCc1ccc(O)cc1)=CC3=[N+](C)CC2 | Babesia divergens | parasite growth, SYBR Green | – | 60 h, blood stage | IC50 | 12.2 nM
CN(C)c1ccc(-c2c(C(N)=S)c(N)n(N)c(=O)c2C#N)cc1 | Enterobacter cloacae | microbial growth, well diffusion | ATCC23355 | 500 µg/mL | inhibition zone | 14 mm
C[C@@H]1[C@H](O)[C@@H](C)/C=C/C=C/C=C/C=C/C=C/C=C/C=C/[C@H](O[C@@H]2O[C@H](C)[C@@H](O)[C@H](N)[C@@H]2O)C[C@@H]2O[C@](O)(C[C@@H](O)C[C@@H](O)[C@H](O)CC[C@@H](O)C[C@@H](O)CC(=O)O[C@H]1C)C[C@H](O)[C@H]2C(=O)O | Trichophyton mentagrophytes | microbial growth, broth dilution | ATCC9533 | 96 h | MIC | 8 µg/mL (≈ 8.66 µM)
O=C1C(NCCc2c[nH]c3ccccc23)=CC2=NCCc3c[nH]c1c32 | Babesia divergens | parasite growth, SYBR Green | – | 60 h, blood stage | IC50 | 970 nM
CN(Cc1ccc(C2(C(F)(F)F)CC2)cc1)Cc1cccc2ccccc12 | Trichophyton mentagrophytes | microbial growth, disc diffusion | ATCC18748 | 0.001 µg/mL, 72 h | inhibition zone | 8.5 mm
O=C1c2[nH]cc3c2C(=NCC3)c2c(-c3ccc(O)cc3)c[nH]c21 | Babesia divergens | parasite growth, SYBR Green | – | 60 h, blood stage | IC50 | 614 nM
N#Cc1c(-c2ccc(Cl)cc2Cl)c(C(N)=O)c(N)n(N)c1=O | Enterobacter cloacae | microbial growth, well diffusion | ATCC23355 | 500 µg/mL | inhibition zone | 14 mm
